Test results taken from ChEMBL document CHEMBL2321840, “Synthesis and structure-activity relationships of indazole arylsulfonamides as allosteric CC-chemokine receptor 4 (CCR4) antagonists” (J Med Chem, 2013).
In brackets after ≈: the same amount, converted by molar mass.

Tests used:
[1] = Kinetic solubility of the compound by chemiluminescent nitrogen detection assay; type: physicochemical; conditions: for solubility kinetic: read-out: Kinetic_solubility
[2] = Lipophilicity, log D of the compound by chromatographic analysis; type: physicochemical
Procedure, shortened: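 Chromatographic log D measured at pH 7.4.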

[3] = target: T1, C-C chemokine receptor type 4 (Homo sapiens, UniProt P51679); experiment: Antagonist activity at human recombinant CCR4 receptor expressed in CHO cell membranes by [35S]GTPgammaS binding assay; type: functional
T1 sequence (P51679 whole entry): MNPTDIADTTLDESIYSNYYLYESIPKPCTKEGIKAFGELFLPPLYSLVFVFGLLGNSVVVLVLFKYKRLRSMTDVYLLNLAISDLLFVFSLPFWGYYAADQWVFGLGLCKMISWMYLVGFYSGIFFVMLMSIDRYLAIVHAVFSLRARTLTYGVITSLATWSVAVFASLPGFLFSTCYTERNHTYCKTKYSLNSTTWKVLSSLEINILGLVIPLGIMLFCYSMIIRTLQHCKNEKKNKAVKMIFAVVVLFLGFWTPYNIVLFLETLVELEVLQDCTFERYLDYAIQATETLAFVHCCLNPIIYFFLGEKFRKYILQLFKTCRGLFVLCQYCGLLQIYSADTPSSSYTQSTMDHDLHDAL

[4] = target: T1, C-C chemokine receptor type 4; experiment: Antagonist activity at CCR4 receptor in human whole blood assessed as F-actin polymerization after 30 mins by FACS-based flow cytometric analysis; conditions: for Kb: read-out: pA2 (converted)
[5] = Dissociation constant, pKa of the compound; type: physicochemical
[6] = Oral bioavailability in CD rat at 1 mg/kg; type: ADME, organism-based; conditions: in vivo
Procedure, shortened: (§1)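 CD rat pharmacokinetics, with compounds given as solutions in DMSO–PEG200–H₂O (5:45:50); one analogue used a 10:40:50 ratio.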

[7] = Volume of distribution at steady state in CD rat at 1 mg/kg, iv and 1 mg/kg, po; type: ADME, organism-based; conditions: in vivo, read-out: Vdss; procedure, shortened: as §1
in vivo [8] = conditions: beagle, dog, iv, 0.5 mg/kg
in vivo [9] = conditions: CD, rat, iv, 1 mg/kg
[10] = Plasma protein binding in human by equilibrium dialysis technique; type: ADME, cell-free; conditions: read-out: PPB (converted)
Procedure, shortened: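 Rapid equilibrium dialysis in CD rat, beagle dog or human plasma, with compound at a nominal 1 μg/mL; n = 3.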

in vivo [11] = conditions: CD, rat, iv, 1 mg/kg; remark: listed apart in the source
[12] = Volume of distribution at steady state in Beagle dog at 0.5 mg/kg, iv; type: ADME, organism-based, Canis lupus familiaris; set-up: dose 0.5 mg/kg, route intravenous; conditions: beagle, in vivo, read-out: Vdss
in vivo [13] = conditions: beagle, dog, iv, 0.5 mg/kg; remark: listed apart in the source

solubility kinetic [1] [µg/mL]	chromatographic logD [2]	IC50 [3] [nM]	Kb [4] [nM]	pKa [5]	other results	Compound
≥ 199	4.1	12.6	3160			COc1c(F)ccc2c1c(NS(=O)(=O)c1ccc(Cl)s1)nn2Cc1cccc(CNC(C)=O)c1
36 (≈ 66.6 µM)	4.5	15.8	1260	7.26		COc1cccc2c1c(NS(=O)(=O)c1ccc(C)c(F)c1)nn2Cc1cccc(CNC(=O)C(C)(C)O)c1
	2.9					O=C([C@H]1CCCCN1)N1CCN(c2nc(NCc3ccc(Cl)cc3Cl)c3cccnc3n2)CC1
≥ 182	3	126				COc1cccc2c1c(NS(=O)(=O)c1ccc(Cl)s1)nn2Cc1cccc(CNC(C)=O)n1
≥ 180	4.4	6.31	251		bioavailability [6]: 68%; Vd [7]: 1 L/kg; clearance (in vivo [8]): 22 mL/min/kg; half-life (in vivo [9]): 1.3 h; fraction unbound [10]: 0.014; clearance (in vivo [11]): 24 mL/min/kg; Vd [12]: 5.7 L/kg; half-life (in vivo [13]): 2.6 h	COc1cccc2c1c(NS(=O)(=O)c1ccc(Cl)s1)nn2Cc1cccc(CNC(=O)C2COCCN2C)c1 (single isomer, unassigned; isomer B)
157 (≈ 272 µM)	4.7	398		6.82		COc1cccc2c1c(NS(=O)(=O)c1cccc(Cl)c1Cl)nn2Cc1cccc(CNC(=O)C(C)(C)O)c1
≥ 208	2.7	20	501	5.62	bioavailability [6]: 35%; Vd [7]: 3.5 L/kg; half-life (in vivo [9]): 3.7 h; clearance (in vivo [11]): 13 mL/min/kg	CC(=O)NCc1cccc(Cn2nc(NS(=O)(=O)c3ccc(Cl)s3)c3c(C(C)O)cccc32)c1 (centres undefined)
≥ 161	4.1	39.8	1000			COc1cc(F)cc2c1c(NS(=O)(=O)c1ccc(Cl)s1)nn2Cc1cccc(CNC(C)=O)c1
≥ 153	4.9	39.8	794			COc1cccc2c1c(NS(=O)(=O)c1ccc(Cl)s1)nn2Cc1cccc(CNC(=O)C2CCCO2)c1 (centres undefined)
57 (≈ 110 µM)	4.8	100				CC(=O)NCc1cccc(Cn2nc(NS(=O)(=O)c3ccc(Cl)s3)c3c(C(C)=O)cccc32)c1
	2.9					COc1ccc(COc2nc(Br)cnc2NS(=O)(=O)c2ccc(C)cc2)cc1OCCN(C)C
≥ 177	4	79.4				COc1ccc(F)c2c1c(NS(=O)(=O)c1ccc(Cl)s1)nn2Cc1cccc(CNC(C)=O)c1
≥ 117	3.3	251		5.93		CC(=O)NCc1cccc(Cn2nc(NS(=O)(=O)c3ccc(Cl)s3)c3ccccc32)c1
76 (≈ 132 µM)	5.1	398		6.76		COc1cccc2c1c(NS(=O)(=O)c1ccc(Cl)c(Cl)c1)nn2Cc1cccc(CNC(=O)C(C)(C)O)c1
≥ 113	2.6	6.31	1000	5.66		CC(=O)NCc1cccc(Cn2nc(NS(=O)(=O)c3ccc(Cl)s3)c3c(CO)cccc32)c1
≥ 250	3.9	25.1	562			COc1cccc2c1c(NS(=O)(=O)c1ccc(Cl)s1)nn2Cc1cccc(CNC(=O)[C@H]2COCCN2)c1

solubility kinetic [1] [µg/mL]	chromatographic logD [2]	IC50 [3] [nM]	Kb [4] [nM]	pKa [5]	other results	Compound
≥ 174	4.1	39.8	631			COc1c(F)ccc2c1c(NS(=O)(=O)c1ccc(Cl)s1)nn2Cc1cccc(CNC(=O)C(C)(C)O)c1
≥ 139	3	79.4	5010	5.62		CC(=O)NCc1cccc(Cn2nc(NS(=O)(=O)c3ccc(Cl)s3)c3c(F)cccc32)c1
122 (≈ 235 µM)	4.3	251				COc1cccc2c1c(NS(=O)(=O)c1ccc(Cl)s1)nn2Cc1cccc(CNC2COC2)c1
≥ 159	2.9	100		5.46		CC(=O)NCc1cccc(Cn2nc(NS(=O)(=O)c3ccc(Cl)s3)c3c(C(C)(C)O)cccc32)c1
≥ 188	3.7	100	7940	5.6		CC(=O)NCc1cccc(Cn2nc(NS(=O)(=O)c3ccc(Cl)s3)c3c(C(F)F)cccc32)c1
≥ 173	4	20	1000			COc1cccc2c1c(NS(=O)(=O)c1ccc(Cl)s1)nn2Cc1cccc(CNC(=O)C2COC2)c1
≥ 226	3.8	31.6	6310	6.03		CC(=O)NCc1cccc(Cn2nc(NS(=O)(=O)c3ccc(Cl)s3)c3c(Cl)cccc32)c1
≥ 141	2.6	158	> 10000			COc1cccc2c1c(NS(=O)(=O)c1ccc(Cl)s1)nn2Cc1cc(CNC(C)=O)ccn1
≥ 166	2.9	12.6	794	6.12	bioavailability [6]: 12%; Vd [7]: 1.2 L/kg; half-life (in vivo [9]): 1.2 h; clearance (in vivo [11]): 19 mL/min/kg	CC(=O)NCc1cccc(Cn2nc(NS(=O)(=O)c3ccc(Cl)s3)c3c(O)cccc32)c1
≥ 155	2.5	316		5.4		CC(=O)NCc1cccc(Cn2nc(NS(=O)(=O)c3ccc(Cl)s3)c3c(C#N)cccc32)c1
					Kinetic_solubility [1]: >= 203 ug ml-1; pIC50 ([3]; cho): 8.2; pA2 [4]: 6.6	COc1cccc2c1c(NS(=O)(=O)c1ccc(Cl)s1)nn2Cc1cccc(CNC(=O)C2COCCN2C)c1 (single isomer, unassigned; isomer A)
≥ 161	2.5	100				COc1cccc2c1c(NS(=O)(=O)c1ccc(Cl)s1)nn2Cc1ccnc(CNC(C)=O)c1
124 (≈ 227 µM)	4.5	31.6				COc1cccc2c1c(NS(=O)(=O)c1ccc(Cl)s1)nn2Cc1cccc(CNC(=O)C2CCO2)c1 (centres undefined)
≥ 198	4.5	50.1		7.06		COc1cccc2c1c(NS(=O)(=O)c1cccc(Cl)c1)nn2Cc1cccc(CNC(=O)C(C)(C)O)c1
≥ 193	4.4	31.6	501			COc1cccc2c1c(NS(=O)(=O)c1ccc(Cl)s1)nn2Cc1cccc(CNC(=O)C2CCOCC2)c1
